# Screening results (PubChem)
# Scp1 inh: Scp-1 phosphatase inhibitors, primary screen, biochemical, colorimetric, uHTS. Carboxy-terminal domain RNA polymerase II polypeptide A small phosphatase 1 (Homo …. Recombinant Scp1, phosphopeptide, malachite green phosphate absorbance. inhibition, % at 20 µM. 0.88% of 340,000 active;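 active means inhibition above about 50% at 20 µM, limit read from the data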
# Target sequence (Q9GZU7 76-261 limits assumed): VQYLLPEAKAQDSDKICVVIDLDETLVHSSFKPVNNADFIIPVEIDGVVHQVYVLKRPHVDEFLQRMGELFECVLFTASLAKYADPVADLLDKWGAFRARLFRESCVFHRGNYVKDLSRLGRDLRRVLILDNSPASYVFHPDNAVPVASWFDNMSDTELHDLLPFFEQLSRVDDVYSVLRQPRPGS
#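 System: truncated SCP-1 phosphatase (76-261aa); medium: Tris acetate buffer pH 5.5 with MgCl2 and Tween-20; incubation: 45 min room-temperature reaction, 5 min colour, 30 min stabiliser; compound: single 20 µM dose, 1% DMSO; reagent: Phosphorylated 17-residue peptide substrate; read-out: % inhibition at 20 µM; technique: colorimetric free-phosphate detection, absorbance 630 nm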
# PP1 inh: PP1-alpha phosphatase inhibitors, primary screen, counter-screen for PP5 inhibitor project, biochemical, fluorescence, OMFP substrate, single point. AID 2235, 2010. Serine/threonine-protein phosphatase PP1-alpha catalytic subunit (Homo sapiens), P62136. 0.9% of 320,000 active. purified PP1alpha. inhibition, % at 6.7 µM;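 active means inhibition above the mean inhibition of all tested compounds plus 3 SD, computed separately for each screening campaign, cut at about 15% in these data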
# STEP inh: STEP phosphatase inhibitors, primary screen, biochemical, fluorescence intensity, uHTS; recombinant STEP, OMFP fluorogenic substrate; inhibition, % at 20 µM; 0.25% of 360,000 active; AID 588621, 2011;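 active means inhibition at 20 µM, scaled per plate between control wells, above about 37%, limit read from the data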
#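 Test system: STEP tyrosine phosphatase / Reagent: OMFP at 25 µM / Doses: 20 µM, 1% DMSO / Read-out: percent inhibition scaled to no-enzyme and uninhibited-enzyme controls, plate-pattern corrected / Detection: FITC-channel fluorescence of OMFP product / Medium: Bis-Tris buffer pH 6.0, 2.5 mM DTT, 0.005% Tween 20 / Schedule: 20 min at room temperature, dark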
# LMPTP inh: LMPTP phosphatase inhibitors, primary screen, biochemical, fluorescence intensity, uHTS; Low molecular weight phosphotyrosine protein phosphatase (Homo sapiens), P24666; recombinant LMPTP-A, OMFP fluorogenic substrate; inhibition, % at 20 µM; 0.22% of 360,000 active; AID 651560, 2012;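 active means compounds that cut the enzyme signal by at least half of the control window in the single-dose screen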
#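 Test system: LMPTP-A phosphatase enzyme; input: 0.625 nM LMPTP-A final; reagent: OMFP substrate, 400 µM final; compound dosing: 20 µM single dose, 3% DMSO; incubation: 50 min dark incubation at room temperature; measured by: endpoint fluorescence intensity from OMFP dephosphorylation; measure: % inhibition relative to no-enzyme and uninhibited control wells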
# PP5 primary: PP5 phosphatase inhibitors, primary screen, biochemical, fluorescence; Serine/threonine-protein phosphatase 5 (Homo sapiens), P53041; purified PP5c, OMFP substrate fluorescence; inhibition, % at 6.7 µM; 0.18% of 320,000 active; AID 1987, 2009;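 active means inhibition above the campaign's mean inhibition across all tested compounds plus 3 SD, cut at about 9.5% in these data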
# Target sequence (P53041 whole entry, looked up): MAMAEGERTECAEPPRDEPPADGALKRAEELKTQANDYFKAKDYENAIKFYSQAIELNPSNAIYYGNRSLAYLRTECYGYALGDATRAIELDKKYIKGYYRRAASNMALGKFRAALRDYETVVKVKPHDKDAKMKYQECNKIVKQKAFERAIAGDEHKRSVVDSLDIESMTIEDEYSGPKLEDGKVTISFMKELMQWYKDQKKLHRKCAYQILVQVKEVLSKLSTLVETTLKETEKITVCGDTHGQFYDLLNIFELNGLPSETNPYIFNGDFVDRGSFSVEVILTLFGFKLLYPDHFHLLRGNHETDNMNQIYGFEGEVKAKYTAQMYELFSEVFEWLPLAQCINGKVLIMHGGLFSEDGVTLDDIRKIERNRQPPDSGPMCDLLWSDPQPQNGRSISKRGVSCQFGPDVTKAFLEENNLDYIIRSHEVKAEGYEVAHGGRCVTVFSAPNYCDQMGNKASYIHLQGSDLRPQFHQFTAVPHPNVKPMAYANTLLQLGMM
# Scp1 confirm: Scp-1 phosphatase inhibitors, retest, confirmation, biochemical, colorimetric, single concentration; shares compounds with Scp1 inh; recombinant SCP-1 catalytic domain, phosphate release, malachite green absorbance; inhibition, % at 20 µM; 61% of 2,500 active; AID 540281, 2011
# Scp-1 MG ctr: colorimetric readout interference by compounds, confirmation, artefact control for Scp-1 inhibitor project, biochemical, single concentration; shares compounds with Scp1 inh; Colorimetric interference counterscreen, malachite green absorbance 630 nm; apparent inhibition (interference), % at 20 µM; 2,500 tested, under 10 active;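 further: compounds added after enzyme reaction finished so only phosphate colour detection is probed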
# Scp1 DSF: Scp-1 binding by thermal shift, confirmation, orthogonal assay for Scp-1 inhibitor project, biophysical, differential scanning fluorimetry. shares compounds with Scp1 inh. Recombinant SCP1, Sypro Orange thermal shift Tm. thermal shift relative to vanadate control, % at 40 µM. 25% of 1,500 active;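 active means substances whose mean melting-temperature shift, as a percentage of the reference inhibitor's shift, reaches about 5.3%, limit read from the data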
# Numbers stand for hits; 0 = inactive; - = no result shown. Sampled rows, rich in hits. Any-hit rate of the full collection: about 1.9%.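 How the source made its calls, unless noted: active means inhibition of at least 30% at 20 µM; inactive means the rest.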
SMILES,Scp1 inh,PP1 inh,STEP inh,LMPTP inh,PP5 primary,Scp1 confirm,Scp-1 MG ctr,others
O=C(N/N=C/c1ccncc1)c1cc2c(ccc3ccccc32)o1,0,0,0,0,0,-,-,
CN(CC(=O)Nc1ccc(F)cc1)C(=O)c1cc(-c2ccco2)nc2ccccc12,70.4,0,0,0,0,62.0,0,Scp1 DSF=8.9
CCN(CC)S(=O)(=O)c1ccc(N2CCOCC2)c(NC(=O)CN2C(=O)NC3(CCCC3)C2=O)c1,0,-,0,0,-,-,-,
O=C(Nc1nc2ccsc2c(=O)s1)c1ccc(F)cc1Cl,54.7,0,0,0,0,38.5,0,Scp1 DSF=0
N#C/C(=C\c1cccs1)c1nc2ccccc2[nH]1,0,0,0,0,0,-,-,
COc1cccc(-n2nnnc2SCC(=O)NCc2ccco2)c1,0,0,0,0,0,-,-,
CC1CC(C)CN(C(=O)c2ccc3c(c2)N(Cc2ccccc2)CCS3)C1 (stereo not drawn),79,0,0,0,0,0,0,
CC(=O)OCC1=C(C(=O)O)N2C(=O)[C@@H](NC(=O)Cc3cccs3)[C@H]2SC1,69,0,0,0,0,63,0,Scp1 DSF=8.5
CCc1nnc(NC(=O)CC(C)c2ccccc2)s1 (stereo not drawn),58.3,0,0,0,0,0,0,
COCCCNC(=O)c1cc2cc(Br)ccc2oc1=O,0,0,0,0,0,-,-,
CCCc1[nH]n(-c2nc3ccccc3s2)c(=O)c1C=NCCCOC,0,0,0,0,0,-,-,
COC(=O)C1CCN(C(=O)COC(=O)CNS(=O)(=O)c2ccc(SC)c([N+](=O)[O-])c2)CC1,74,0,0,0,0,43,0,Scp1 DSF=0
Cc1csc2c(=O)sc(NC(=O)c3ccc(F)cc3)nc12,0,0,0,0,0,-,-,
O=C(COc1ccccc1[N+](=O)[O-])Nc1cccc(S(=O)(=O)NC2=NCCCCC2)c1,62,0,0,0,0,74,0,Scp1 DSF=0
O=C(Cc1cccs1)Nc1nc2c(ccc3ccccc32)s1,0,0,0,0,0,-,-,
COc1cc(/C=N/N=C(/N)c2nonc2N)cc(Br)c1OCc1ccccc1C,0,0,0,0,0,-,-,
CC1CCCCN1C(=O)Nc1cccc(Cl)c1 (stereo not drawn),0,0,0,0,0,-,-,
CC(=O)Nc1ccc(S(=O)(=O)/N=C2/NC(=O)/C(=C\c3ccco3)S2)cc1,53,0,0,0,0,54,0,Scp1 DSF=10
Cc1ccc(NC(=O)CN2C(=O)N/C(=C/c3cc(C)n(-c4cccc(C(=O)O)c4)c3C)C2=O)cc1,59.1,-,0,0,-,66.4,0,Scp1 DSF=6.9
COc1cccc(C(=O)N=c2sc3cc(S(C)(=O)=O)ccc3n2C)c1,0,0,0,0,0,-,-,
COCCN(C(=S)Nc1ccc(OC)cc1)C1CCN(C(C)C)CC1,0,0,0,0,0,-,-,
CC12CCC(O)CC1=CCC1C2CCC2(C)C1CCC21CCC(=O)O1 (stereo not drawn),0,0,0,0,0,-,-,
Cc1nc(C(F)(F)F)ccc1C(=O)N1CCC1(C)C(=O)NS(=O)(=O)c1cccc(Cl)c1 (stereo not drawn),-,-,0,0,-,-,-,
CC(Oc1cccc([N+](=O)[O-])c1)C(=O)NCCC1=CCCCC1 (stereo not drawn),59.0,0,0,0,0,0,0,
N#C/C(=C\c1ccc(O)c(O)c1)C(=O)N1CCCC1,0,0,0,0,0,-,-,
SMILES,Scp1 inh,PP1 inh,STEP inh,LMPTP inh,PP5 primary,Scp1 confirm,Scp-1 MG ctr,others
CC(=O)Nc1ccc(NC(=O)C2CC(=O)N(Cc3ccccc3)C2)cc1 (stereo not drawn),0,0,0,0,0,-,-,
O=C(O)c1cccc(-n2cccc2/C=N/O)c1,76.6,0,0,0,0,64.8,0,Scp1 DSF=0
CN1CCN(S(=O)(=O)c2cccc(C(=O)N(C)CC(=O)Nc3ccc(F)c(F)c3F)c2)CC1,94.7,0,0,0,0,0,0,
Cn1nnnc1Sc1ncnc2scc(-c3ccccc3C(F)(F)F)c12,54.9,0,0,0,0,0,0,
CCC(C)C1Nc2ccc(C(=O)NCc3ccc4c(c3)OCO4)cc2NC1=O (stereo not drawn),0,0,0,0,0,0,0,
Cc1nn(C)c(Cl)c1S(=O)(=O)N1CCC(CO)(CCc2ccccc2)CC1,81,0,0,0,0,0,0,
O=C(CN1C(=O)N/C(=C\c2ccccc2OCc2ccc(C(=O)O)cc2)C1=O)Nc1ccccc1F,50.1,0,0,0,0,78.2,0,Scp1 DSF=0
Cc1ccc(NC(=O)CCc2nc3sc4c(c3c(=O)[nH]2)CCCC4)nc1,61.6,0,0,0,0,66.0,0,Scp1 DSF=9.0
C=C(C)CSc1nc2sc3c(c2c(=O)n1-c1ccccc1)CCN(C)C3,0,0,0,0,0,-,-,
COc1cccc(NC(=O)CN(C)C(=O)c2cc(-c3ccco3)nc3ccccc23)c1,64.3,0,0,0,0,60.8,0,Scp1 DSF=5.3
COCCn1c(=S)[nH]c2cc(C(=O)NCc3ccccc3)ccc2c1=O,-,-,0,0,-,-,-,
COc1ccc(N2Cc3cccc(C(=O)N4CCN(C(=O)c5ccco5)CC4)c3C2=O)cc1,92,0,0,0,0,60,0,Scp1 DSF=0
CC(C)n1c(SCC(=O)Nc2nncs2)nnc1-c1ccco1,94,0,-,-,0,77,0,Scp1 DSF=0
CCc1ccc(C(=O)Cn2ccsc2=N)cc1,0,0,0,0,0,-,-,
O=C(/C=C/c1ccccc1)NCC1(c2ccccc2)CCOCC1,0,0,0,0,0,-,-,
O=C(O)CC/C(=C/c1cccc(NC(=O)c2ccccc2Cl)c1)c1nc2ccccc2s1,0,-,0,0,-,-,-,
O=C(O)COc1ccc2c(c1)O/C(=C\c1ccco1)C2=O,75,0,77,0,0,70,0,Scp1 DSF=7.5
O=C(NNC(=O)c1ccccc1Cl)c1cccs1,75.7,0,0,0,0,0,0,
CC(C)(C)NC(=O)NC(=O)CSc1ccc(S(=O)(=O)N2CCOCC2)cn1,0,0,0,0,0,-,-,
Cc1ccc(OCc2cc(C(=O)N(C)Cc3cnn(C)c3)no2)cc1C,-,-,0,0,-,-,-,
O=C(Oc1ccc(=O)n(-c2ccccc2)n1)c1ccccc1,0,0,0,0,0,-,-,
